In ChEMBL document CHEMBL4229352, “Synthesis, antileishmanial activity and mechanism of action studies of novel β-carboline-1,3,5-triazine hybrids” (Eur J Med Chem, 2018):

System: Leishmania amazonensis
Assay: Antileishmanial activity against promastigote forms of Leishmania amazonensis after 72 hrs by XTT/PMS dye based spectrophotometric analysis
Assay type: functional, organism-based
Details: not given
Outline: (§1)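 Log-phase parasites (promastigotes 48 h, axenic amastigotes 72 h) plated at the printed density with increasing compound concentrations; 72 h at 25 °C (promastigotes) or 32 °C (axenic amastigotes). XTT/PMS (0.5 and 0.3 mg/mL) added in the dark, absorbance at 450 nm after 4 h; IC50 versus negative control by regression. Mean ± SD of at least three independent experiments.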

Going from `CCCCCCCCCCCCCCCCOP(=O)([O-])OCC[N+](C)(C)C` [MILTEFOSINE] to `CC(C)Nc1nc(NCCNC(=O)c2cc3c([nH]c4ccccc43)c(-c3cccc([N+](=O)[O-])c3)n2)nc(NC(C)C)n1`, the IC50 rises from 18.5 µM to 44.6 µM (2.4-fold).

Compared with `CC(C)Nc1nc(NCCNC(=O)c2cc3c([nH]c4ccccc43)c(-c3ccccc3)n2)nc(NC(C)C)n1`, `CC(C)Nc1nc(NCCNC(=O)c2cc3c([nH]c4ccccc43)c(-c3ccccc3Cl)n2)nc(NC(C)C)n1` is higher in IC50: 7.5 µM for the first, greater than 100 µM for the second.

First: O=C(NCCNc1nc(Cl)nc(Cl)n1)c1cc2c([nH]c3ccccc32)c(-c2ccccc2)n1
Second: O=C(NCCNc1nc(Cl)nc(Cl)n1)c1cc2c([nH]c3ccccc32)c(-c2ccccc2Cl)n1
The IC50 of the first is 4.1-fold higher: 30.9 µM for the first, 7.6 µM for the second.

`COc1ccc(-c2nc(C(=O)NNc3nc(NC(C)C)nc(NC(C)C)n3)cc3c2[nH]c2ccccc23)cc1` and `CC(C)Nc1nc(NCCNC(=O)c2cc3c([nH]c4ccccc43)c(-c3ccc(F)cc3)n2)nc(NC(C)C)n1` cannot be ordered by IC50: greater than 100 µM for the first, greater than 100 µM for the second.

`O=C(NNc1nc(Cl)nc(Cl)n1)c1cc2c([nH]c3ccccc32)c(-c2ccccc2Cl)n1` and `O=C(NNc1nc(Cl)nc(Cl)n1)c1cc2c([nH]c3ccccc32)c(-c2ccccc2)n1` are within 1.5-fold of each other in IC50: 34.1 µM for the first, 43.3 µM for the second.

Going from `NNc1nc(NN)nc(NCCNC(=O)c2cc3c([nH]c4ccccc43)c(-c3ccccc3)n2)n1` to `COc1ccc(-c2nc(C(=O)NCCNc3nc(Cl)nc(Cl)n3)cc3c2[nH]c2ccccc23)cc1`, the IC50 falls from greater than 100 µM to 67.5 µM. The second is the more potent here.

System: Leishmania amazonensis
Assay: Antileishmanial activity against axenic amastigote forms of Leishmania amazonensis after 72 hrs by XTT/PMS dye based spectrophotometric analysis
Assay type: functional, organism-based
Details: not given
Outline: as §1

Going from `CCCCCCCCCCCCCCCCOP(=O)([O-])OCC[N+](C)(C)C` [MILTEFOSINE] to `CC(C)Nc1nc(NCCNC(=O)c2cc3c([nH]c4ccccc43)c(-c3ccccc3)n2)nc(NC(C)C)n1`, the IC50 rises from 2.4 µM to 35 µM (15-fold).

First: O=C(NCCNc1nc(Cl)nc(Cl)n1)c1cc2c([nH]c3ccccc32)c(-c2ccccc2)n1
Second: O=C(NNc1nc(Cl)nc(Cl)n1)c1cc2c([nH]c3ccccc32)c(-c2ccccc2)n1
The IC50 of the first is 1.7-fold higher: 1.9 µM for the first, 1.1 µM for the second.

`COc1ccc(-c2nc(C(=O)NCCNc3nc(Cl)nc(Cl)n3)cc3c2[nH]c2ccccc23)cc1` showed an IC50 of 1 µM.

System: not listed separately
Assay: Cytotoxicity against mouse J774A1 cells assessed as reduction in cell viability after 48 hrs by MTT assay
Assay type: cell-based, J774.A1
Details: not given
Outline: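 J774-A1 macrophages in RPMI 1640 with 10% FBS, plated and left 24 h at 37 °C, 5% CO2. Supernatant then replaced by increasing compound concentrations for 48 h. After a PBS wash, MTT (2 mg/mL) was added for 4 h at 25 °C in the dark, formazan dissolved in DMSO, absorbance read at 570 nm. CC50 by regression versus negative control; at least three experiments.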

Compared with `CCCCCCCCCCCCCCCCOP(=O)([O-])OCC[N+](C)(C)C` [MILTEFOSINE], `CC(C)Nc1nc(NCCNC(=O)c2cc3c([nH]c4ccccc43)c(-c3cccc([N+](=O)[O-])c3)n2)nc(NC(C)C)n1` is 2.1-fold higher in CC50 at 48 h: 40.5 µM for the first, 86.3 µM for the second.

`CC(C)Nc1nc(NCCNC(=O)c2cc3c([nH]c4ccccc43)c(-c3ccccc3)n2)nc(NC(C)C)n1` and `O=C(NCCNc1nc(Cl)nc(Cl)n1)c1cc2c([nH]c3ccccc32)c(-c2ccccc2)n1` are within 1.5-fold of each other in CC50 at 48 h: 98.1 µM for the first, 135 µM for the second.

`O=C(NNc1nc(Cl)nc(Cl)n1)c1cc2c([nH]c3ccccc32)c(-c2ccccc2Cl)n1` and `O=C(NCCNc1nc(Cl)nc(Cl)n1)c1cc2c([nH]c3ccccc32)c(-c2ccccc2Cl)n1` are within 1.5-fold of each other in CC50 at 48 h: 22 µM for the first, 28.5 µM for the second.

Compared with `O=C(NNc1nc(Cl)nc(Cl)n1)c1cc2c([nH]c3ccccc32)c(-c2ccccc2)n1`, `COc1ccc(-c2nc(C(=O)NCCNc3nc(Cl)nc(Cl)n3)cc3c2[nH]c2ccccc23)cc1` is 2.1-fold higher in CC50 at 48 h: 94.5 µM for the first, 201 µM for the second.

System: not listed separately
Assay: Selectivity index, ratio of CC50 for mouse J774A1 cells to IC50 for promastigote forms of Leishmania amazonensis
Assay type: toxicity
Details: read-out: Ratio CC50/IC50
Outline: (§2)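 Selectivity index calculated as CC50 in J774-A1 macrophages (48 h MTT) divided by IC50 for L. amazonensis promastigotes or axenic amastigotes (72 h XTT/PMS).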

First: CCCCCCCCCCCCCCCCOP(=O)([O-])OCC[N+](C)(C)C [MILTEFOSINE]
Second: CC(C)Nc1nc(NCCNC(=O)c2cc3c([nH]c4ccccc43)c(-c3cccc([N+](=O)[O-])c3)n2)nc(NC(C)C)n1
The selectivity ratio of the first is higher: 2.2 for the first, 1.9 for the second.

Compared with `CC(C)Nc1nc(NCCNC(=O)c2cc3c([nH]c4ccccc43)c(-c3ccccc3)n2)nc(NC(C)C)n1`, `O=C(NCCNc1nc(Cl)nc(Cl)n1)c1cc2c([nH]c3ccccc32)c(-c2ccccc2)n1` is lower in selectivity ratio: 13.1 for the first, 4.4 for the second.

Compared with `O=C(NNc1nc(Cl)nc(Cl)n1)c1cc2c([nH]c3ccccc32)c(-c2ccccc2Cl)n1`, `O=C(NCCNc1nc(Cl)nc(Cl)n1)c1cc2c([nH]c3ccccc32)c(-c2ccccc2Cl)n1` is higher in selectivity ratio: 0.6 for the first, 3.8 for the second.

Compared with `O=C(NNc1nc(Cl)nc(Cl)n1)c1cc2c([nH]c3ccccc32)c(-c2ccccc2)n1`, `COc1ccc(-c2nc(C(=O)NCCNc3nc(Cl)nc(Cl)n3)cc3c2[nH]c2ccccc23)cc1` is higher in selectivity ratio: 2.2 for the first, 3 for the second.

System: not listed separately
Assay: Selectivity index, ratio of CC50 for mouse J774A1 cells to IC50 for axenic amastigote forms of Leishmania amazonensis
Assay type: toxicity
Details: read-out: Ratio CC50/IC50
Outline: as §2

Compared with `CCCCCCCCCCCCCCCCOP(=O)([O-])OCC[N+](C)(C)C` [MILTEFOSINE], `CC(C)Nc1nc(NCCNC(=O)c2cc3c([nH]c4ccccc43)c(-c3ccccc3)n2)nc(NC(C)C)n1` is lower in selectivity ratio: 16.9 for the first, 2.8 for the second.

Going from `O=C(NCCNc1nc(Cl)nc(Cl)n1)c1cc2c([nH]c3ccccc32)c(-c2ccccc2)n1` to `O=C(NNc1nc(Cl)nc(Cl)n1)c1cc2c([nH]c3ccccc32)c(-c2ccccc2)n1`, the selectivity ratio rises from 70.8 to 85.9.

In the case of `COc1ccc(-c2nc(C(=O)NCCNc3nc(Cl)nc(Cl)n3)cc3c2[nH]c2ccccc23)cc1`, the selectivity ratio is reported as 201.

System: Leishmania amazonensis
Assay: Antileishmanial activity against promastigote forms of Leishmania amazonensis MHOM/BR/75/Josefa after 72 hrs by haemocytometry
Assay type: functional, organism-based
Details: not given

Going from `CCCCNC(=O)c1cc2c([nH]c3ccccc32)c(-c2ccc(OC)cc2)n1` to `COc1ccc(-c2nc(C(=O)NCc3ccccc3)cc3c2[nH]c2ccccc23)cc1`, the IC50 rises from 0.25 µM to 2.6 µM (10-fold).

System: not listed separately
Assay: Selectivity index, ratio of CC50 for mouse J774.G8 cells to IC50 for promastigote forms of Leishmania amazonensis MHOM/BR/75/Josefa
Assay type: toxicity
Details: read-out: Ratio CC50/IC50

`CCCCNC(=O)c1cc2c([nH]c3ccccc32)c(-c2ccc(OC)cc2)n1` showed a selectivity ratio of 2080.

System: Leishmania amazonensis
Assay: Antileishmanial activity against axenic amastigote forms of Leishmania amazonensis MHOM/BR/75/Josefa after 72 hrs by haemocytometry
Assay type: functional, organism-based
Details: not given

Work on `COc1ccc(-c2nc(C(=O)NCc3ccccc3)cc3c2[nH]c2ccccc23)cc1` yielded an IC50 of 1 µM.
